Source: PubChem BioAssay
The list is not random: actives were taken first. Their share in the collection is about 29%.
CYP2C9 inhib: blockers of cytochrome P450 2C9 activity – biochemical, luminescence, ADME assay, primary screen | P11712 | CYP2C9 Supersomes, luciferin-H conversion | inhibition, % at 5 µM | 96,000 compounds, 20% hits | AID 777, 2007;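 active means blocking of liver enzyme CYP2C9 beyond about 50% at 5 µM, limit read from the data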
Target sequence (P11712 whole entry, looked up): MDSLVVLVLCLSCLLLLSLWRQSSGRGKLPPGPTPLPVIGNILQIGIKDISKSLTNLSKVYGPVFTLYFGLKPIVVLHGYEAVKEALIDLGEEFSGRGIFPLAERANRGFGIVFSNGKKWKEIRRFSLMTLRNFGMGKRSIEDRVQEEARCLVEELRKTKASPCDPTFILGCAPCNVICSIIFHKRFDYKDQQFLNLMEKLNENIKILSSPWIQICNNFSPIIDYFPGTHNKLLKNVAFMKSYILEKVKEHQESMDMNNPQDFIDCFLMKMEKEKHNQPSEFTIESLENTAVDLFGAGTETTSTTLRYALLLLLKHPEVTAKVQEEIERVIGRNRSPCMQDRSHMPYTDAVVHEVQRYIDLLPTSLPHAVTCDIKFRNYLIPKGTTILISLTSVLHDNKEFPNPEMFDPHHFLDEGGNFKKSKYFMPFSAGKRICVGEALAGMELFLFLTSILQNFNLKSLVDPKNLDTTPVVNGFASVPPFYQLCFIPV
CYP2C9 activ: human CYP2C9 activators, primary screen, biochemical, luminescence; Cytochrome P450 2C9 (Homo sapiens), P11712; activation factor at 5 µM; 96,000 compounds, 1.4% hits; recombinant CYP2C9, luciferin-H conversion; active compounds read high; factor 1 = untreated enzyme, 0 = blocked;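 active means activation factor of 2 or more for CYP2C9 at a 5 µM dose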
CYP2C19 activ: human CYP2C19 activators, primary screen, biochemical, luminescence; recombinant CYP2C19, luciferin-H EGE luminescence; active compounds read high; 0 = fully inhibited enzyme, 1 = untreated enzyme; activation factor at 5 µM; 96,000 tested, under 10 active; AID 1025, 2008;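 active means activation factor of at least 2 at 5 µM in the primary screen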
Ecoli WT expand: growth inhibitors of wild-type E. coli, primary screen, strain BW25113, expanded library, OD600; OD600 absorbance; growth inhibition, % at 100 µM; 98,000 compounds, 0.15% hits;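 active means growth inhibition above about 50% at one test dose, limit read from the data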;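 further: growth measured after 20 h incubation at 37 °C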
tolC growth inh: growth inhibitors of E. coli tolC mutant, primary screen, strain BW25113 ΔtolC::kan, 384-well; OD615; growth inhibition, % at 10 µM (by protocol); 65,000 compounds, 2.2% hits; AID 573, 2007;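 active means growth inhibition at or above a cutoff equal to the mean over every tested compound plus 3 SD, cut at about 60% in these data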;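 further: growth measured after 20 h incubation at 37 °C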
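test system = E. coli BW25113 ΔtolC::kan bacteria | medium = LB with kanamycin 50 µg/mL | signal = OD at 615 nm | schedule = 37 °C, 20 h exposure | evaluation = % inhibition of E. coli growth | compound dosing = one dose of 10 µM final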
CYP2C19 inhib: blockers of cytochrome P450 2C19 activity – biochemical, luminescence, ADME assay, primary screen. CYP2C19 Supersomes, luciferin-H EGE luminescence, 30 min. inhibition, % at 5 µM. AID 778, 2007. 96,000 compounds, 21% hits;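 active means CYP2C19 inhibition above a set limit at 5 µM in the primary screen, cut at about 50% in these data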
Each line names hits and unclear results; the compound was inactive in the other large screens.

Cc1cccc(-c2cc(C(=O)NCCCn3ccnc3)c3ccccc3n2)c1	CYP2C9 inhib 100, CYP2C19 inhib 87 (no result: tolC growth inh)
O=S(Cc1ccc(Cl)cc1)CC(O)(c1ccccc1)c1ccccc1 (stereo not drawn)	CYP2C19 inhib 80 (no result: tolC growth inh)
O=C(NCC1CCCO1)C1CCN(S(=O)(=O)c2cccc3nonc23)CC1 (stereo not drawn)	none
Cc1nc2ncnn2c(C)c1CCC(=O)NCc1ccc2c(c1)OCO2	none
Cc1ccc(F)cc1NC(=O)CCC(=O)c1cccs1	CYP2C19 inhib 89 (no result: tolC growth inh)
Cc1[nH]n(-c2ccccc2)c(=O)c1Sc1ccc(Cl)cc1	CYP2C9 inhib 85.8, CYP2C19 inhib 51.5 (no result: tolC growth inh)
CCOc1ccccc1N(C(=O)CNC(=O)c1ccco1)C(C(=O)NC(C)(C)C)c1ccncc1 (stereo not drawn)	none
CN(C)c1ccc(CN(C)C2CCCCC2)cc1	CYP2C19 inhib 93
CCOc1ccc(N(CC(=O)NC2CCCC2)C(=O)CSc2nnc(COc3ccccc3)o2)cc1	CYP2C9 inhib 58 (no result: tolC growth inh)
Cc1ccccc1NC(=O)CSC1=C(C#N)C(c2ccsc2)CC(=O)N1 (stereo not drawn)	none (no result: tolC growth inh)
CCC1(C)Cc2c(sc3nnn(CC(=O)Nc4cccc5ccccc45)c(=O)c23)CO1 (stereo not drawn)	CYP2C9 inhib 60 (no result: tolC growth inh)
CCOc1ccc2nc(NC(=O)CSc3nc4ccccc4c(=O)n3Cc3ccco3)sc2c1	none
Cc1csc(NC(=O)c2c(O)c3c(n(CC(C)C)c2=O)CCCC3)n1	CYP2C9 inhib 51.4
CS(=O)(=O)N1CCCC(C(=O)NCc2ccccc2Cl)C1 (stereo not drawn)	none
COc1cc2ccccc2cc1C(=O)Nc1cccnc1	none
COc1ccc(S(=O)(=O)NCc2ccncc2)cc1OC	CYP2C19 inhib 100
Cc1cc2c(ncn2Cc2ccccc2)c(NS(C)(=O)=O)c1C	CYP2C19 inhib 54 (no result: tolC growth inh)
O=C(C1=C(O)C(=O)N(CCN2CCOCC2)C1c1cccs1)c1cc2ccccc2o1 (stereo not drawn)	none (no result: CYP2C9 inhib, CYP2C9 activ, CYP2C19 activ, Ecoli WT expand, CYP2C19 inhib)
COc1cccc(-n2c(SC)nnc2-c2c[nH]c3ccccc23)c1	CYP2C19 inhib 62
CC(C)C(NC(=O)COc1ccc2ccccc2c1)C(=O)N/N=C/C=C/c1ccccc1 (stereo not drawn)	none (no result: tolC growth inh)
COC(=O)c1ccc(OCCOc2ccccc2)cc1	CYP2C9 inhib 54, CYP2C19 inhib 67 (no result: tolC growth inh)
O=C1CSC(c2ccccn2)N1c1ccc(Cl)c(Cl)c1 (stereo not drawn)	CYP2C19 inhib 63 (no result: tolC growth inh)
COC(=O)c1ccc(OC)cc1OCC(=O)N1CCN(c2ccc(F)cc2)CC1	CYP2C19 inhib 64 (no result: tolC growth inh)
CCOC(=O)c1[nH]c2ccc(Br)cc2c1NC(=O)CCN1CCC(C(=O)OCC)CC1	CYP2C19 inhib 76
Nc1nonc1NC(=O)CSc1nc2ccccc2s1	CYP2C19 inhib 79.1
CC1CCCN(S(=O)(=O)c2ccc3c(c2)CCN3C(=O)C2CCC2)C1 (stereo not drawn)	none
C=CCNC(=O)c1onc(CSc2ccc(Cl)cc2)c1C(=O)O	CYP2C9 inhib 73 (no result: tolC growth inh)
Cc1ccc(-n2nc3c(c2NC(=O)c2ccc(S(=O)(=O)N4CCOCC4)cc2)CSC3)c(C)c1	CYP2C9 inhib 67.3
COC(=O)c1ccccc1NC(=O)c1cccs1	none
CN1C(=O)CC(N2CCN(Cc3ccc(Cl)cc3)CC2)C1=O (stereo not drawn)	none (no result: tolC growth inh)
NC(=O)C1(N2CCCCC2)CCN(C(=O)c2cccs2)CC1	none
Cc1ccccc1NC(=O)c1ccccc1O	none
CCc1nc(N)c(C#N)c(-c2ccc(O)c(OC)c2)c1C	CYP2C19 inhib 53
COC(=O)CNC(c1ccccc1)c1cc(C)ccc1NC(=O)CNC(=O)OCc1ccccc1 (stereo not drawn)	CYP2C9 inhib 94, CYP2C19 inhib 82 (no result: tolC growth inh)
